Experimental data reported in publication PMC6150782 (Journal of molecular neuroscience : MN, 2018).
≈ marks a conversion by molar mass, not a printed value.

What was measured:
hippocampal cultures [1] = assay type: cell-based, rat; conditions: for cell death response at 30 min or 60 min of incubation / time points with significant cell death differences from control: 30 μM cannabidiol, 100 μM KLS-13019, day 18–19 cultures
[2] = Mouse plasma pharmacokinetics; assay type: in vivo, CD1 mice
hippocampal cultures [3] = experiment: Effect of CB2 antagonist AM 630 on neuroprotection from ethanol, CFDA assay; assay type: cell-based, rat; conditions: AM 630 0.1 to 100 nM; 30 mM ethanol; 10 μM CBD or 100 nM KLS-13019
[4] = Metabolic stability in mouse liver microsomes; assay type: in vitro ADME
In short: (§1)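 Test compound at 1 μM incubated with human or mouse liver microsomes for up to 60 min. Samples analysed by LTQ-Orbitrap XL mass spectrometry. Single determination per time point. Testosterone at 1 μM served as the metabolically labile control. Run by a contract lab.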

[5] = Aqueous solubility, shaken flask method; assay type: physicochemical
In short: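 Shake-flask method at pH 1.2, 7.4 and 9.2. Dissolved concentration measured by HPLC against a standard curve.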

hERG channel = hERG channel (Homo sapiens, UniProt Q12809); experiment: hERG channel binding assay; conditions: 10 μM; [3H]-dofetilide; HEK-293
In short: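 Binding to human recombinant hERG expressed in HEK-293 cells, using 3 nM [3H]-dofetilide. Test compound at 10 μM, 60 min at room temperature. Non-specific binding defined with 25 μM terfenadine. Reported as % inhibition of control specific binding. Run by a contract lab.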

[6] = system: dissociated rat hippocampal cultures; assay type: cell-based
In short: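 Papain-dissociated E18 rat hippocampal cells at 10,000/well in serum-free Neurobasal/B27/GlutaMAX, used at days 12–14 after a medium change. Test compound (DMSO stock diluted in DPBS, ≤0.1% DMSO; 5 concentrations, n=5, two plates) added 5 min before 30 mM ethanol plus 300 μM ammonium acetate, then 5 h at 37 °C. CFDA 15 min at 37 °C, 30 min efflux wash, Triton lysis, Ex490/Em517. EC50 from 4-parameter logistic fit.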

[7] = Metabolic stability in human liver microsomes; assay type: in vitro ADME
In short: as §1

[8] = system: dissociated rat hippocampal cultures; assay type: cell-based; remark: listed apart in the source
In short: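 E18 rat hippocampal cultures at days 12–14 received test compound (5 concentrations, n=5, two plates) 5 min before 30 mM ethanol plus 300 μM ammonium acetate, then 5 h at 37 °C. Medium removed and 50 μM propidium iodide applied for 15 min in the dark at room temperature. Read at Ex536/Em590 minus cell-free blank wells. IC50 from 4-parameter logistic fit.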

PPARγ = biological target: T1, PPARγ (Homo sapiens, UniProt P37231); experiment: PPARγ agonist binding; conditions: 10 μM; data not shown
T1 sequence (P37231 1-505): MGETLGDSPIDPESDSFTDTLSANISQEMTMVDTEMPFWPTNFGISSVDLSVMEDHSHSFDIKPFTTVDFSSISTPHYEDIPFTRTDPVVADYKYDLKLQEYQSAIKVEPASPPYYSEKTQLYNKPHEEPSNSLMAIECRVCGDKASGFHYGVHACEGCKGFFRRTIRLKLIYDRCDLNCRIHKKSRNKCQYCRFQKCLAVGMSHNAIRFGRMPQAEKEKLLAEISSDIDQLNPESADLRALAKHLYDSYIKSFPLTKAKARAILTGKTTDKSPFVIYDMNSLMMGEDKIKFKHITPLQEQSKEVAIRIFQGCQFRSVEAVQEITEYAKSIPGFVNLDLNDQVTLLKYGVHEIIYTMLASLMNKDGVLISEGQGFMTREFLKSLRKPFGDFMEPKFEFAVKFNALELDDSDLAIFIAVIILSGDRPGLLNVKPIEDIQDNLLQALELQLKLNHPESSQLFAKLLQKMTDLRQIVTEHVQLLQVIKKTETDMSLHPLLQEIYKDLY

5HT1a = biological target: T2, 5HT1a (Homo sapiens, UniProt P08908); experiment: 5HT1a agonist binding; conditions: 10 μM; data not shown
T2 sequence (P08908 1-422): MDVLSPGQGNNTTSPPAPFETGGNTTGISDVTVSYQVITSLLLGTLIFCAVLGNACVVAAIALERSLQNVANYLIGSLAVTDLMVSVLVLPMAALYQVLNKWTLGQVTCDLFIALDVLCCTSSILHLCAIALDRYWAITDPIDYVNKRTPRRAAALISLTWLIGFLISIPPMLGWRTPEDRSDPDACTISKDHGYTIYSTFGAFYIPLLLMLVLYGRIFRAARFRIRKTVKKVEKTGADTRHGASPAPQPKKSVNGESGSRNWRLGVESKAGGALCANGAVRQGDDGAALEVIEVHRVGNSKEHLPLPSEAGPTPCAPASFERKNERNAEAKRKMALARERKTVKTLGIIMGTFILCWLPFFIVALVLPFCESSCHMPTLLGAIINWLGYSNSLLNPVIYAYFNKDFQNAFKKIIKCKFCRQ

[9] = Plasma protein binding, equilibrium dialysis, mouse plasma; assay type: in vitro ADME; conditions: 1 μM, 5 hours at 37 °C
CB2 = CB2 (Homo sapiens, UniProt P34972); experiment: CB2 binding; conditions: 10 μM; 0.8 nM radioligand; human recombinant CHO cells
[10] = Anticonvulsant activity in animal models; conditions: in vivo
TRPV1 = TRPV1 (Homo sapiens, UniProt Q8NER1); experiment: TRPV1 receptor binding screen; conditions: 10 μM; data not shown
hippocampal cultures [11] = assay type: cell-based, rat
[12] = Plasma protein binding, equilibrium dialysis, human plasma; assay type: in vitro ADME; conditions: 1 μM, 5 hours at 37 °C
Log P = assay type: physicochemical
[13] = male, CD1, mouse, plasma, po, 10 mg/kg
[14] = combined ethanol + ammonium acetate
[15] = CD1 mice, plasma, 10 mg/kg p.o.
[16] = compound alone in Captisol, 5 hours, day 14 cultures

Chain of hERG channel (Q12809 whole entry): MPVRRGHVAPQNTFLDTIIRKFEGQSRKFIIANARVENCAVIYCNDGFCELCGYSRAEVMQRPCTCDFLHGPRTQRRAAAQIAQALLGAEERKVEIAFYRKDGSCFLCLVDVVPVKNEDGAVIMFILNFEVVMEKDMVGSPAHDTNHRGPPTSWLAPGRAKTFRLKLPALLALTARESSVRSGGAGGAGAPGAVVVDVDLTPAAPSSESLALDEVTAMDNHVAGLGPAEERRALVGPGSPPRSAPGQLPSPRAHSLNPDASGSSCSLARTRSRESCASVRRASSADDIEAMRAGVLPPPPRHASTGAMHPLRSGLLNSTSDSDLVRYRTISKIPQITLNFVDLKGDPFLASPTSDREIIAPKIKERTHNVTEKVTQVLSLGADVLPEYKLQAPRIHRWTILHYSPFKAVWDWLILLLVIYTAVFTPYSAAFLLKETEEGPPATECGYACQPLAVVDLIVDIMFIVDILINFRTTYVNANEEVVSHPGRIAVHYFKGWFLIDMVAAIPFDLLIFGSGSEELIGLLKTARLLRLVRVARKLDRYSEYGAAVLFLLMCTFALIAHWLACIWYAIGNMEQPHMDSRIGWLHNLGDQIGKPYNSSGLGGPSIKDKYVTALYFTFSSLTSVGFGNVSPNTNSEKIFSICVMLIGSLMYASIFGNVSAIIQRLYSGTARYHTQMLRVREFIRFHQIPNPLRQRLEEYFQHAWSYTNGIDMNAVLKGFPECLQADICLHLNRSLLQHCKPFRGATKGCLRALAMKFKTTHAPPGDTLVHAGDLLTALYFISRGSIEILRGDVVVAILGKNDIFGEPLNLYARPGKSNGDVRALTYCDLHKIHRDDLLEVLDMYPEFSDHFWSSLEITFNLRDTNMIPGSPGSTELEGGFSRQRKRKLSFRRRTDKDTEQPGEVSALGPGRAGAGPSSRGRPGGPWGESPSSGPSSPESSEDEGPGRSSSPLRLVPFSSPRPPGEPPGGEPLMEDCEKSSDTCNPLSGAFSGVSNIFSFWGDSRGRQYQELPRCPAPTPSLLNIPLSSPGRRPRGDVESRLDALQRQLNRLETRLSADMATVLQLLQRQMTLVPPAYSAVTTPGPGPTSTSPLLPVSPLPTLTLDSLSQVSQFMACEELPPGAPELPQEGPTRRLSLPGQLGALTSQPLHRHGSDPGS
Chain of TRPV1 (Q8NER1 whole entry, species assumed): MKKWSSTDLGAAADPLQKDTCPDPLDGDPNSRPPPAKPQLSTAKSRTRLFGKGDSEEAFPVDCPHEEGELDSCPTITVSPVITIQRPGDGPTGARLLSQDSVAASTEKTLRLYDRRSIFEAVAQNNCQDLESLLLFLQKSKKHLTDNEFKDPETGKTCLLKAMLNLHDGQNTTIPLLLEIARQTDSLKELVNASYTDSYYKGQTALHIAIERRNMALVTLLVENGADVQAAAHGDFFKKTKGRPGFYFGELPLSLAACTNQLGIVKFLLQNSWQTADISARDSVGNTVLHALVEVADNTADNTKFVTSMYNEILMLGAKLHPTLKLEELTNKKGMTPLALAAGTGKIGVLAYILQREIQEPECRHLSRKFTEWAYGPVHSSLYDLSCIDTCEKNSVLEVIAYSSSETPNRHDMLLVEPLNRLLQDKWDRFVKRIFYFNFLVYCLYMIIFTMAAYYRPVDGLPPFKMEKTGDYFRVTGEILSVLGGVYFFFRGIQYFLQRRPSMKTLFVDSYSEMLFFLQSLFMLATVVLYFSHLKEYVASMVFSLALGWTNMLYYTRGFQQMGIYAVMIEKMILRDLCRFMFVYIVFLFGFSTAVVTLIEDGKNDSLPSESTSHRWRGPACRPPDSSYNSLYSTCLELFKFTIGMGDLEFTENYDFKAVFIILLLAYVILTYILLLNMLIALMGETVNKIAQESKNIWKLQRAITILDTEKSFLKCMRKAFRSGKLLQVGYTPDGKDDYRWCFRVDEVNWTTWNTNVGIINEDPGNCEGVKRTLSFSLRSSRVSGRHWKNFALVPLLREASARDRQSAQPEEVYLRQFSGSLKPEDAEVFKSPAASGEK
Chain of CB2 (P34972 whole entry): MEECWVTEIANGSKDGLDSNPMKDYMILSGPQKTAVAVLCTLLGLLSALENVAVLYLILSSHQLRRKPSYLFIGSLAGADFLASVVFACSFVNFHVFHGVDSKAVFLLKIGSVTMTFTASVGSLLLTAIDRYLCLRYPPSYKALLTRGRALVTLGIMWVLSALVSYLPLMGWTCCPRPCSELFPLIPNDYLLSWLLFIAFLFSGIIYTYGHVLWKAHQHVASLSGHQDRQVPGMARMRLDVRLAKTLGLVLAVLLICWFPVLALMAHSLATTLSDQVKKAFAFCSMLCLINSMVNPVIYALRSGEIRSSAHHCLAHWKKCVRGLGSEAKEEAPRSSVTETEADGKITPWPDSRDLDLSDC

## O=C1CSC(c2ccccc2Cl)c2cc(Cl)ccc2N1 (stereo not shown) [CGP-37157, 7-Chloro-5-(2-chlorophenyl)-1,5-dihydro-4,1-benzothiazepin-2(3H)-one, reference compound]
Hippocampal cultures [1]; 5 hours, day 14 cultures
  concentration with significant increase in propidium iodide fluorescence: 100 µM

## C=C(C)[C@@H]1CCC(C)=C[C@H]1c1c(O)cc(CCCCC)cc1O [Cannabidiol, reference compound]
[2]; CD1 mice, IV 2 mg/kg
  CL IV 2 mg/kg: 120 mL/min/kg
[2]; CD1 mice, plasma, 10 mg/kg p.o., 10 mg/kg
  T 1/2 p.o.: 207 min
[2]; male, CD1, mouse, plasma, iv, 2 mg/kg
  Vd: 7.5 L/kg
[2]; male, CD1, mouse, plasma, oral, 10 mg/kg
  bioavailability: 8%
[2]; [13]
  AUC: 268 ng·h/mL
  Cmax: 51 ng/mL
Hippocampal cultures [3]
  effect of CB2 antagonist AM 630 on compound-mediated neuroprotection: significantly attenuated
[4]; mouse, liver microsomes
  half-life at 1 μM: < 5 min
[5]; aqueous medium
  solubility: 17 µM (≈ 5.35 µg/mL)
Hippocampal cultures [1]
  cell death response at 30 min or 60 min of incubation: no significant changes from controls
  time points with significant cell death differences from control: ≥ 3 h
hERG channel
  hERG Potassium channel % Inhibition of specific binding: 73%
[6]; [14]
  efficacy of neuroprotection back to control levels (CFDA): full efficacy
[6]; hippocampal cultures
  concentration required for full efficacy against oxidative stress toxicity: 10 µM
[7]; human, liver microsomes
  half-life at 1 μM: 3.75 min
[8]; [14]
  efficacy of neuroprotection back to control levels (PI): full efficacy

## C=C(C)[C@@H]1CCC(C)=C[C@H]1c1c(O)cc(CC2CN(C(C)=O)C2)cc1O [KLS-13019]
PPARγ
  receptor binding PPARγ (agonist): no detectable interactions
[2]; CD1 mice, IV 2 mg/kg
  CL IV 2 mg/kg: 76.7 mL/min/kg
  Vss IV 2 mg/kg: 3.2 L/kg
[2]; [15]
  AUC p.o.: 617 ng·h/mL
  Cmax at 10 mg/kg p.o.: 1080 ng/mL
  Tmax p.o.: 15 min
[2]; CD1 mice, oral 10 mg/kg, IV 2 mg/kg
  F% (oral bioavailability): 67%
[2]; mice
  fold increase in F% in comparison to CBD: > 8 fold
[2]; mice, 10 mg/kg p.o.
  fold increase in AUC compared to CBD: 2.3 fold
[2]; mice, i.v. 2 mg/kg
  clearance (CL), i.v. arm: 4.6 mL/min/kg
[2]; mice, p.o.
  increase in T 1/2 in comparison to CBD: more than 50%
Hippocampal cultures [3]
  effect of CB2 antagonist AM 630 on compound-mediated neuroprotection: had no effect
5HT1a
  receptor binding to 5HT-1a agonist site: no detectable interactions
[4]; mouse liver microsomes, 1 μM
  Microsomal stability Mouse T 1/2: 5.67 min
[5]
  Aqueous solubility: 87 µM
  fold increase in aqueous solubility in comparison to CBD: > five
[9]
  Plasma protein binding Mouse % bound: 99.2%
CB2
  displacement of 3H-WIN-55212-2 radioactivity at CB2: 55%
Hippocampal cultures [1]
  cell death response at 30 min or 60 min of incubation: no significant changes from controls
  time points with significant cell death differences from control: ≥ 3 h
Hippocampal cultures [1]; [16]
  TC50, cell death assay: ~100 µM
[10]
  anticonvulsant activity in animal models: lack of anticonvulsant activity
hERG channel
  hERG Potassium channel % Inhibition of specific binding: 12%
TRPV1
  receptor binding TRPV1 (agonist): no detectable interactions
  receptor binding TRPV1 (antagonist): no detectable interactions
[6]; [14]
  efficacy of neuroprotection back to control levels (CFDA): full efficacy
  fold increase in neuroprotective potency vs CBD (relative EC50s, CFDA): 31 fold
[6]; read-out: EC50 for CFDA (neuroprotection), 30 mM Ethanol + 300 μM Ammonium Acetate, 5 hours, days 12–14
  EC50: 0.127 ± 0.027 µM
[7]; human liver microsomes, 1 μM
  Microsomal stability Human T 1/2: 5.69 min
Hippocampal cultures [11]; [16]
  TC50, neuronal viability assay: 81 µM
Hippocampal cultures [11]; day 14 cultures, 5 hours
  maximal toxicity, % of control values: 73 ± 3 % of control
Hippocampal cultures [11]; day 19 cultures, time course at 30 μM cannabidiol, 100 μM KLS-13019
  maximal achieved toxicity, % of control, neuronal viability assay: 62 ± 3 % of control
Hippocampal cultures [11]; viability and cell death assays
  fold increase in TC50 relative to CBD: 5 fold
[12]
  Plasma protein binding Human % bound: 99.2%
[8]; [14]
  efficacy of neuroprotection back to control levels (PI): full efficacy
  fold increase in neuroprotective potency vs CBD (relative IC50s, PI): 15 fold
[8]; read-out: IC50 for PI (neuroprotection), 30 mM Ethanol + 300 μM Ammonium Acetate, 5 hours, days 12–14
  IC50: 0.203 µM
Log P
  Log P: 3.42
